{
  "source": "ChEMBL document CHEMBL2203173",
  "about": "(J Med Chem, 2012)",
  "key": {"Mus musculus [1]": {"tested_on": "Mus musculus", "assay": "Toxicity in BALB/c nu/nu mouse xenografted with human DMS53 cells assessed as change in hematocrit level at 7.5 mg/kg, po administered for 3 times a week measured after 20 days", "format": "organism-based, DMS-53", "design": "dose 7.5 mg/kg, route oral", "conditions": "in vivo, 480 h", "procedure,_shortened": "(§1)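 Nude mice bearing DMS-53 xenografts gavaged 3 times/week for 20 days, vehicle 30% propylene glycol/saline, vehicle controls, n = 6-11 mice/condition. Sacrifice on day 20. Organ weights and hematological indices recorded. Spleen, kidney, liver, heart, lungs and brain examined histologically, hearts stained with Gomori Trichrome for fibrosis.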"}, "Mus musculus [2]": {"tested_on": "Mus musculus", "assay": "Toxicity in BALB/c nu/nu mouse xenografted with human DMS53 cells assessed as body weight change at 10 mg/kg, po administered for 3 times a week measured after 20 days", "conditions": "in vivo, 480 h"}, "Mus musculus [3]": {"tested_on": "Mus musculus", "assay": "Toxicity in BALB/c nu/nu mouse xenografted with human DMS53 cells assessed as change in RBC count at 7.5 mg/kg, po administered for 3 times a week measured after 20 days", "format": "organism-based, DMS-53", "design": "dose 7.5 mg/kg, route oral", "conditions": "in vivo, 480 h"}, "Mus musculus [4]": {"tested_on": "Mus musculus", "assay": "Toxicity in BALB/c nu/nu mouse xenografted with human DMS53 cells assessed as change in reticulocyte count at 6 mg/kg, iv administered for 5 days a week measured after 21 days", "format": "organism-based, DMS-53", "design": "dose 6 mg/kg, route intravenous", "conditions": "in vivo, 504 h", "procedure,_shortened": "(§2)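 Nude mice carrying DMS-53 xenografts (treatment from 100 mm3) received iv tail-vein doses in 30% propylene glycol/saline, 5 days/week for 21 days. Hematological indices (RBC, hemoglobin, hematocrit, reticulocytes, WBC, platelets) were then compared with vehicle controls.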"}, "Mus musculus [5]": {"tested_on": "Mus musculus", "assay": "Toxicity in BALB/c nu/nu mouse xenografted with human DMS53 cells assessed as change in platelet count at 6 mg/kg, iv administered for 5 days a week measured after 21 days", "format": "organism-based, DMS-53", "design": "dose 6 mg/kg, route intravenous", "conditions": "in vivo, 504 h", "procedure,_shortened": "as §2"}, "Mus musculus [6]": {"tested_on": "Mus musculus", "assay": "Toxicity in BALB/c nu/nu mouse xenografted with human DMS53 cells assessed as cardiac fibrosis at 3 mg/kg, iv administered for 5 days a week measured after 21 days by […]", "format": "organism-based, Heart, DMS-53", "design": "dose 3 mg/kg, route intravenous", "conditions": "in vivo, 504 h", "procedure,_shortened": "(§3)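 DMS-53 xenograft nude mice given agents iv by tail vein 5 days/week in 30% propylene glycol/saline for 21 days. At sacrifice, heart sections were stained with Gomori Trichrome to detect fibrosis. Spleen, kidney, liver, heart, lungs and brain were also stained with H&E and Perls' and examined by an independent veterinary pathologist.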"}, "Mus musculus [7]": {"tested_on": "Mus musculus", "assay": "Toxicity in BALB/c nu/nu mouse xenografted with human DMS53 cells assessed as hepatocellular fibrosis at 6 mg/kg, iv administered for 5 days a week measured after 21 days by hematoxylin and eosin staining method", "format": "organism-based, DMS-53", "design": "dose 6 mg/kg, route intravenous", "conditions": "in vivo, 504 h", "procedure,_shortened": "(§4)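 Nude mice with DMS-53 xenografts dosed by tail-vein iv injection in 30% propylene glycol/saline, starting at 100 mm3 tumour volume, 5 days/week for 21 days. Spleen, kidney, liver, heart, lungs and brain were stained with H&E, Perls' (Fe loading) and Gomori Trichrome (fibrosis) by standard methods, and an independent veterinary pathologist examined them.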"}, "Mus musculus [8]": {"tested_on": "Mus musculus", "assay": "Toxicity in BALB/c nu/nu mouse xenografted with human DMS53 cells assessed as change in lungs histology at 6 mg/kg, iv administered for 5 days a week measured after 21 days by hematoxylin and eosin staining method", "format": "organism-based, DMS-53", "design": "dose 6 mg/kg, route intravenous", "conditions": "in vivo, 504 h", "procedure,_shortened": "(§5)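 DMS-53 xenografts in nude mice; dosing started at 100 mm3 tumor volume. Agents given iv via tail vein, 5 days/week for 21 days, vehicle 30% propylene glycol/saline, vehicle-treated controls. Mice sacrificed day 21. Body and organ weights and hematological indices recorded. Spleen, kidney, liver, heart, lungs and brain were stained with H&E, Perls' and Gomori Trichrome and read by an independent veterinary pathologist.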"}, "Mus musculus [9]": {"tested_on": "Mus musculus", "assay": "Toxicity in BALB/c nu/nu mouse xenografted with human DMS53 cells assessed as change in hematopoetic cells in splenic red pulp at 3 mg/kg, iv administered for 5 days a week measured after 21 days by hematoxylin and eosin staining method", "format": "organism-based, DMS-53", "design": "dose 3 mg/kg, route intravenous", "conditions": "in vivo, 504 h", "procedure,_shortened": "as §5"}, "Mus musculus [10]": {"tested_on": "Mus musculus", "assay": "Cardiotoxicity in human DMS53 cells xenografted BALB/c nu/nu mouse at 20 mg/kg, po administered for 3 times a week measured after 20 days", "format": "toxicity, organism-based, DMS-53", "design": "dose 20 mg/kg, route oral", "conditions": "in vivo, 480 h", "procedure,_shortened": "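DMS-53 xenograft nude mice given oral gavage 3 times/week in 30% propylene glycol/saline for 20 days. Heart sections taken after 20 days were stained with Gomori Trichrome for fibrosis and viewed at 100×. Other organs were examined histologically.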"}, "Mus musculus [11]": {"tested_on": "Mus musculus", "assay": "Toxicity in BALB/c nu/nu mouse xenografted with human DMS53 cells assessed as change in body weight at 3 mg/kg, iv administered for 5 days a week measured after 21 days", "format": "organism-based, DMS-53", "design": "dose 3 mg/kg, route intravenous", "conditions": "in vivo, 504 h", "procedure,_shortened": "as §5"}, "Mus musculus [12]": {"tested_on": "Mus musculus", "assay": "Toxicity in BALB/c nu/nu mouse xenografted with human DMS53 cells assessed as change in brain histology at 3 mg/kg, iv administered for 5 days a week measured after 21 days by hematoxylin and eosin staining method", "format": "organism-based, DMS-53", "design": "dose 3 mg/kg, route intravenous", "conditions": "in vivo, 504 h", "procedure,_shortened": "as §5"}, "Mus musculus [13]": {"tested_on": "Mus musculus", "assay": "Toxicity in BALB/c nu/nu mouse xenografted with human DMS53 cells assessed as change in hematocrit level at 20 mg/kg, po administered for 3 times a week measured after 20 days", "format": "organism-based, DMS-53", "design": "dose 20 mg/kg, route oral", "conditions": "in vivo, 480 h", "procedure,_shortened": "as §1"}, "Mus musculus [14]": {"tested_on": "Mus musculus", "assay": "Toxicity in BALB/c nu/nu mouse xenografted with human DMS53 cells assessed as change in hemoglobin level at 4 mg/kg, iv administered for 5 days a week measured after 21 days", "format": "organism-based, DMS-53", "design": "dose 4 mg/kg, route intravenous", "conditions": "in vivo, 504 h", "procedure,_shortened": "as §5"}, "Mus musculus [15]": {"tested_on": "Mus musculus", "assay": "Toxicity in BALB/c nu/nu mouse xenografted with human DMS53 cells assessed as hepatocellular necrosis at 8 mg/kg, iv administered for 5 days a week measured after 21 days by hematoxylin and eosin staining method", "format": "organism-based, DMS-53", "design": "dose 8 mg/kg, route intravenous", "conditions": "in vivo, 504 h", "procedure,_shortened": "as §4"}, "Mus musculus [16]": {"tested_on": "Mus musculus", "assay": "Toxicity in BALB/c nu/nu mouse xenografted with human DMS53 cells assessed as change in lungs histology at 8 mg/kg, iv administered for 5 days a week measured after 21 days by hematoxylin and eosin staining method", "format": "organism-based, DMS-53", "design": "dose 8 mg/kg, route intravenous", "conditions": "in vivo, 504 h", "procedure,_shortened": "as §4"}, "Mus musculus [17]": {"tested_on": "Mus musculus", "assay": "Toxicity in BALB/c nu/nu mouse xenografted with human DMS53 cells assessed as change in heart weight at 20 mg/kg, po administered for 3 times a week measured after 20 days", "format": "organism-based, DMS-53", "design": "dose 20 mg/kg, route oral", "conditions": "in vivo, 480 h", "procedure,_shortened": "as §1"}, "Mus musculus [18]": {"tested_on": "Mus musculus", "assay": "Toxicity in BALB/c nu/nu mouse xenografted with human DMS53 cells assessed as change in spleen weight at 20 mg/kg, po administered for 3 times a week measured after 20 days", "format": "organism-based, DMS-53", "design": "dose 20 mg/kg, route oral", "conditions": "in vivo, 480 h", "procedure,_shortened": "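DMS-53 xenograft nude mice were gavaged 3 times/week in 30% propylene glycol/saline vehicle for 20 days and then sacrificed. Organ weights and histology of spleen, kidney, liver, heart, lungs and brain were compared with vehicle controls. n = 6-11 mice/condition.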"}, "Mus musculus [19]": {"tested_on": "Mus musculus", "assay": "Toxicity in BALB/c nu/nu mouse xenografted with human DMS53 cells assessed as change in hemoglobin level at 8 mg/kg, iv administered for 5 days a week measured after 21 days", "format": "organism-based, DMS-53", "design": "dose 8 mg/kg, route intravenous", "conditions": "in vivo, 504 h", "procedure,_shortened": "as §5"}, "Mus musculus [20]": {"tested_on": "Mus musculus", "assay": "Cardiotoxicity in BALB/c nu/nu mouse xenografted with human DMS53 cells at 8 mg/kg, iv administered for 5 days a week measured after 21 days", "format": "toxicity, organism-based, DMS-53", "design": "dose 8 mg/kg, route intravenous", "conditions": "in vivo, 504 h", "procedure,_shortened": "as §3"}, "Mus musculus [21]": {"tested_on": "Mus musculus", "assay": "Toxicity in BALB/c nu/nu mouse xenografted with human DMS53 cells assessed as change in body weight at 8 mg/kg, iv administered for 5 days a week measured after 21 days", "format": "organism-based, DMS-53", "design": "dose 8 mg/kg, route intravenous", "conditions": "in vivo, 504 h", "procedure,_shortened": "as §5"}, "Mus musculus [22]": {"tested_on": "Mus musculus", "assay": "Toxicity in BALB/c nu/nu mouse xenografted with human DMS53 cells assessed as vacuolation at 8 mg/kg, iv administered for 5 days a week measured after 21 days by hematoxylin and eosin staining method", "format": "organism-based, DMS-53", "design": "dose 8 mg/kg, route intravenous", "conditions": "in vivo, 504 h", "procedure,_shortened": "as §4"}, "Mus musculus [23]": {"tested_on": "Mus musculus", "assay": "Toxicity in BALB/c nu/nu mouse xenografted with human DMS53 cells assessed as change in RBC count at 4 mg/kg, iv administered for 5 days a week measured after 21 days", "format": "organism-based, DMS-53", "design": "dose 4 mg/kg, route intravenous", "conditions": "in vivo, 504 h"}, "Mus musculus [24]": {"tested_on": "Mus musculus", "assay": "Toxicity in BALB/c nu/nu mouse xenografted with human DMS53 cells assessed as change in reticulocyte count at 4 mg/kg, iv administered for 5 days a week measured after 21 days", "format": "organism-based, DMS-53", "design": "dose 4 mg/kg, route intravenous", "conditions": "in vivo, 504 h", "procedure,_shortened": "as §2"}},
  "data": [
    {"smiles": "CCN(C)C(=S)NN=C(c1ccccn1)c1ccccn1.Cl", "values": [
      {"measurement": "Activity", "setting": "Mus musculus [1]", "result": "Toxic"},
      {"measurement": "Activity", "setting": "Mus musculus [2]", "result": "Non-toxic"},
      {"measurement": "Activity", "setting": "Mus musculus [3]", "result": "Non-toxic"},
      {"measurement": "Activity", "setting": "Mus musculus [4]", "result": "Toxic"},
      {"measurement": "Activity", "setting": "Mus musculus [5]", "result": "Non-toxic"},
      {"measurement": "Activity", "setting": "Mus musculus [6]", "result": "Non-toxic"},
      {"measurement": "Activity", "setting": "Mus musculus [7]", "result": "Non-toxic"},
      {"measurement": "Activity", "setting": "Mus musculus [8]", "result": "Non-toxic"},
      {"measurement": "Activity", "setting": "Mus musculus [9]", "result": "Non-toxic"},
      {"measurement": "Activity", "setting": "Mus musculus [10]", "result": "Non-toxic"},
      {"measurement": "Activity", "setting": "Mus musculus [11]", "result": "Non-toxic"},
      {"measurement": "Activity", "setting": "Mus musculus [12]", "result": "Non-toxic"}
    ]},
    {"smiles": "CN(C(=S)NN=C(c1ccccn1)c1ccccn1)C1CCCCC1.Cl", "values": [
      {"measurement": "Activity", "setting": "Mus musculus [13]", "result": "Non-toxic"},
      {"measurement": "Activity", "setting": "Mus musculus [14]", "result": "Non-toxic"},
      {"measurement": "Activity", "setting": "Mus musculus [15]", "result": "Non-toxic"},
      {"measurement": "Activity", "setting": "Mus musculus [16]", "result": "Non-toxic"},
      {"measurement": "Activity", "setting": "Mus musculus [17]", "result": "Non-toxic"},
      {"measurement": "Activity", "setting": "Mus musculus [18]", "result": "Non-toxic"},
      {"measurement": "Activity", "setting": "Mus musculus [19]", "result": "Toxic"},
      {"measurement": "Activity", "setting": "Mus musculus [20]", "result": "Non-toxic"},
      {"measurement": "Activity", "setting": "Mus musculus [10]", "result": "Non-toxic"},
      {"measurement": "Activity", "setting": "Mus musculus [21]", "result": "Non-toxic"},
      {"measurement": "Activity", "setting": "Mus musculus [22]", "result": "Toxic"},
      {"measurement": "Activity", "setting": "Mus musculus [23]", "result": "Non-toxic"},
      {"measurement": "Activity", "setting": "Mus musculus [24]", "result": "Non-toxic"}
    ]}
  ]
}
